Calls of active or inactive are those of the source. The calls are words filed in the database; no cut-off is given here.
Tests used:
LNCaP = test: Cytotoxicity against human LNCAP cells at 50 uM assessed as cell viability after 72 hrs by MTS assay; type: functional
How it was run: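 LN-ARR2PBeGFP LNCaP cells exposed to compound for 72 h, then MTS reagent added and incubated 2 h at 37 °C in 5% CO2; absorbance read-out of proliferation/viability.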

[1] = target: T1, Androgen receptor (Rattus norvegicus) (UniProt P15207); test: Displacement of androgen from His-GST tagged rat AR hormone binding site at 10 uM assessed as decrease in fluorescence polarization
T1 sequence (whole entry): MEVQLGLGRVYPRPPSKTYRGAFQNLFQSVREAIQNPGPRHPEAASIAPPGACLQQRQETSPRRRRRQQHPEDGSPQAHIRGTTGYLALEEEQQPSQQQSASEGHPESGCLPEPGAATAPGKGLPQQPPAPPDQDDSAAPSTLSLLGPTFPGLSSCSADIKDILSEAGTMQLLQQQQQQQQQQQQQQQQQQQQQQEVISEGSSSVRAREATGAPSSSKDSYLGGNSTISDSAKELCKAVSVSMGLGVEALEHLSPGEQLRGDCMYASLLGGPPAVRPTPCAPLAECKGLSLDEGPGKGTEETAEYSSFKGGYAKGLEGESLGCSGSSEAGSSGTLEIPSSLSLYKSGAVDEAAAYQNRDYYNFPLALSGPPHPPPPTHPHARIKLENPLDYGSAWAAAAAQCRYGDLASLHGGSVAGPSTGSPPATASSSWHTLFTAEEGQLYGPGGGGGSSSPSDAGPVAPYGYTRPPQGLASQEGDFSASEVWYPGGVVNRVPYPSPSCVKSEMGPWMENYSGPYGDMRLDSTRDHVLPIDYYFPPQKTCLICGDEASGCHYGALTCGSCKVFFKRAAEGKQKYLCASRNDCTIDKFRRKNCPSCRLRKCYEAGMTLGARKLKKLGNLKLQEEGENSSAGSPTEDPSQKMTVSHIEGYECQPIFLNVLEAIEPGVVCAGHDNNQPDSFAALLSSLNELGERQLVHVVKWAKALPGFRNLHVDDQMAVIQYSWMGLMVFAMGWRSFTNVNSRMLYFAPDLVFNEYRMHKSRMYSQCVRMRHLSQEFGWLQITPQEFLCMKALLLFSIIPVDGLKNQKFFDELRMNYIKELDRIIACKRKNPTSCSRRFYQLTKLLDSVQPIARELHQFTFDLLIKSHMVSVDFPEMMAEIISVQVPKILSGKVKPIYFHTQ
How it was run: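 Hormone-site competition run with Polar Screen Androgen Receptor Competitor Green kit per manufacturer's protocol; compounds tested at 10 μM.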

Androgen receptor [2] = target: T2, Androgen receptor (Homo sapiens, UniProt P10275); test: (§1) Inhibition of human AR AF2 site expressed in human LNCap cells coexpressing eGFP -ARR2PB assessed as inhibition of transcriptional activity; type: cell-based
T2 sequence (P10275 whole entry): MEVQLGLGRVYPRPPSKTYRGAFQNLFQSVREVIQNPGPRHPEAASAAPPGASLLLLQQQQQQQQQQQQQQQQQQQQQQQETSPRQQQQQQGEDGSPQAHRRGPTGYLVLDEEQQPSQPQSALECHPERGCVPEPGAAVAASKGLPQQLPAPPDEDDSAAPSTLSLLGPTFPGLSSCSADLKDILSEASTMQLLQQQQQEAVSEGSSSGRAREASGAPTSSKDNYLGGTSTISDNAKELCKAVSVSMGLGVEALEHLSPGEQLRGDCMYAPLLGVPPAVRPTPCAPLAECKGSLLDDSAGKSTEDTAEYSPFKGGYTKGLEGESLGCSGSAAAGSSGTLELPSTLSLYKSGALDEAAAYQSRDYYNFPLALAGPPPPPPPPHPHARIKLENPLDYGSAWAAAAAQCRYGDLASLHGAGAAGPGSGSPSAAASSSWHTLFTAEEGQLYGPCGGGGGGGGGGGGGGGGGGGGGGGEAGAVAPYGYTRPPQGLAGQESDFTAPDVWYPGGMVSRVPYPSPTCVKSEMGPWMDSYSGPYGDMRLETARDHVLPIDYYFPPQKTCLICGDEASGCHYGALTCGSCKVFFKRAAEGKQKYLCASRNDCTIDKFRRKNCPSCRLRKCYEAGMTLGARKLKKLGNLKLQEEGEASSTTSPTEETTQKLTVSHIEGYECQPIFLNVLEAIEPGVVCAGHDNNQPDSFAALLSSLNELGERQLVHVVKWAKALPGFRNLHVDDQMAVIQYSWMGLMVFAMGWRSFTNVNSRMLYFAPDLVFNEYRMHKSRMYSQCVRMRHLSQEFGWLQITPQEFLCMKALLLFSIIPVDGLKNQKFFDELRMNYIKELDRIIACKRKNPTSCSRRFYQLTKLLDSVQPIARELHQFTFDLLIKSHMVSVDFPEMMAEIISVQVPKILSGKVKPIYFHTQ
How it was run: (§2)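 LNCaP cells stably carrying eGFP under androgen-responsive ARR2PB promoter, kept 5 days in phenol-red-free RPMI 1640 with 5% CSS, then plated at 35 000 cells/well with 0.1 nM R1881 plus compound 0–100 μM; after 3 days eGFP fluorescence read (ex 485, em 535 nm).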

Androgen receptor [3] = target: T2, Androgen receptor; test: (§3) Displacement of SRC2-3 peptide from human AR ligand binding site expressed in Escherichia coli BL21 by AF2 FP assay
How it was run: (§4)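 Purified AR LBD (2 μM) with FITC-SRC2-3 peptide (5 nM), compound 0–200 μM, in 25 mM HEPES pH 7.5, 50 mM NaCl, 0.01% NP-40, 2 μM DHT; 2 h incubation, FP read at ex 485/em 530 nm. Triplicate, means ± SD; IC50 by nonlinear four-parameter fit, Ki via Kenakin equation.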

[4] = target: T3, Androgen receptor (Homo sapiens) (UniProt P10275); test: as §1; type: cell-based; how it was run: as §2
T3 sequence (whole entry): T2 sequence (P10275 whole entry)

[5] = target: T3, Androgen receptor (Homo sapiens); test: as §3; how it was run: as §4

Oc1ccc(C2Nc3cccc4cccc(c34)N2)cc1
viability at 50 µM (LNCaP): 106%
inhibition [1]: inactive
IC50 (Androgen receptor [2]): 5.9 µM
IC50 (Androgen receptor [3]): 30.7 µM

CC1=NN(c2ccccc2)C(=O)/C1=N\Nc1ccc(C(=O)O)c(O)c1
viability at 50 µM (LNCaP): 50.9%
inhibition [1]: inactive
IC50 (Androgen receptor [2]): 33.4 µM
inhibition [4]: Dose-dependent effect
IC50 (Androgen receptor [3]): 26 µM
inhibition [5]: Dose-dependent effect

CCOc1cc(C2Nc3cccc4cccc(c34)N2)ccc1O
viability at 50 µM (LNCaP): 122%
inhibition [1]: inactive
IC50 (Androgen receptor [2]): 11.1 µM
IC50 (Androgen receptor [3]): 31.5 µM

COc1ccc(C2Nc3cccc4cccc(c34)N2)cc1O
viability at 50 µM (LNCaP): 145%
inhibition [1]: inactive
IC50 (Androgen receptor [2]): 34.4 µM
inhibition [4]: Dose-dependent effect
IC50 (Androgen receptor [3]): 8.2 µM
inhibition [5]: Dose-dependent effect

COc1cc(C2Nc3cccc4cccc(c34)N2)ccc1O
viability at 50 µM (LNCaP): 129%
inhibition [1]: inactive
IC50 (Androgen receptor [2]): 4.6 µM
IC50 (Androgen receptor [3]): 32.9 µM

Oc1ccc(C2Nc3cccc4cccc(c34)N2)cc1O
viability at 50 µM (LNCaP): 121%
inhibition [1]: inactive
IC50 (Androgen receptor [2]): 18.6 µM
inhibition [4]: Dose-dependent effect
IC50 (Androgen receptor [3]): 30.6 µM
inhibition [5]: Dose-dependent effect
